Assays:
[1] = Toxicity in Wistar rat administered as single dose; format: organism-based; conditions: in vivo
L1210 [2] = assay: Antitumor activity against mouse L1210 cells allografted in BDF1 mouse assessed as increase in life span at 50 mg/kg administered 6 times starting 24 hrs post challenge relative to control; format: functional; conditions: L1210, 24 h
Procedure, shortened: (§1)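 L1210 leukemia cells, 10^6, inoculated ip; dosing started 24 h after inoculation, given daily as an aqueous solution at pH 8.0-8.4. Survival of treated versus control mice was read out as %ILS = (T/C − 1) × 100.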

L1210 [3] = assay: Antitumor activity against mouse L1210 cells allografted in BDF1 mouse assessed as increase in life span at 40 mg/kg administered 10 times starting 24 hrs post challenge relative to control; format: functional; conditions: L1210, 24 h; procedure, shortened: as §1
W256 [4] = assay: Antitumor activity against […] cells allografted in rat assessed as tumor growth inhibition at 60 mg/kg administered 14 times starting 7 days post challenge relative to control; conditions: W256, 7 days, read-out: TGI
L1210 [5] = assay: Antitumor activity against mouse L1210 cells allografted in BDF1 mouse assessed as increase in life span at 33 mg/kg administered 6 times starting 24 hrs post challenge relative to control; format: functional; conditions: L1210, 24 h; procedure, shortened: as §1
W256 [6] = assay: Antitumor activity against […] cells allografted in rat assessed as tumor growth inhibition at 18 mg/kg administered 13 times starting 7 days post challenge relative to control; conditions: W256, 7 days, read-out: TGI
L1210 [7] = assay: Antitumor activity against mouse L1210 cells allografted in BDF1 mouse assessed as increase in life span at 100 mg/kg administered 8 times starting 24 hrs post challenge relative to control; format: functional; conditions: L1210, 24 h; procedure, shortened: as §1
W256 [8] = assay: Antitumor activity against […] cells allografted in rat assessed as tumor growth inhibition at 100 mg/kg administered 13 times starting 7 days post challenge relative to control; conditions: W256, 7 days, read-out: TGI
L1210 [9] = assay: Antitumor activity against mouse L1210 cells allografted in BDF1 mouse assessed as increase in life span at 100 mg/kg administered 6 times starting 24 hrs post challenge relative to control; format: functional; conditions: L1210, 24 h; procedure, shortened: as §1
L1210 [10] = assay: Antitumor activity against mouse L1210 cells allografted in BDF1 mouse assessed as increase in life span at 50 mg/kg administered 8 times starting 24 hrs post challenge relative to control; format: functional; conditions: L1210, 24 h; procedure, shortened: as §1
L1210 [11] = assay: Antitumor activity against mouse L1210 cells allografted in BDF1 mouse assessed as increase in life span at 100 mg/kg administered 7 times starting 24 hrs post challenge relative to control; format: functional; conditions: L1210, 24 h; procedure, shortened: as §1

Question: Which LD50 [1] does the source give for CC(NC(=O)c1ccc(N(C)Cc2cnc3nc(N)nc(N)c3n2)cc1)C(=O)NC(CCC(=O)O)C(=O)O (stereo not given) here?
Answer: Its LD50 is 500 mg/kg.

Question: And the ILS at 50 mg/kg (L1210 [2])?
Answer: The ILS at 50 mg/kg was 19%.

Question: Which results are given for Nc1nc(N)c2nc(CNc3ccc(C(=O)NCC(=O)NC(CC(=O)O)C(=O)O)cc3)cnc2n1.O (stereo not given)?
Answer: LD50 [1]: 200 mg/kg; ILS at 40 mg/kg (L1210 [3]): 69%; inhibition in vivo at 60 mg/kg (W256 [4]): 55%

Question: Which results are given for Nc1nc(N)c2nc(CNc3ccc(C(=O)NCC(=O)NC(CCC(=O)O)C(=O)O)cc3)cnc2n1.O (stereo not given)?
Answer: LD50 [1]: 400 mg/kg; ILS at 33 mg/kg (L1210 [5]): 14%; inhibition in vivo at 18 mg/kg (W256 [6]): 30%

Question: Which LD50 [1] does the source give for CN(Cc1cnc2nc(N)nc(N)c2n1)c1ccc(C(=O)NCC(=O)NC(CC(=O)O)C(=O)O)cc1.O (stereo not given) here?
Answer: The LD50 was 500 mg/kg.

Question: What about the ILS at 100 mg/kg (L1210 [7]) of the same compound?
Answer: The ILS at 100 mg/kg was 40%.

Question: And the inhibition in vivo at 100 mg/kg (W256 [8])?
Answer: Its inhibition in vivo at 100 mg/kg is 41%.

Question: What does the source list for CN(Cc1cnc2nc(N)nc(N)c2n1)c1ccc(C(=O)NCC(=O)NC(CCC(=O)O)C(=O)O)cc1.O (stereo not given)?
Answer: LD50 [1]: 830 mg/kg; ILS at 100 mg/kg (L1210 [7]): 0%

Question: What does the source list for CN(CC(=O)NC(CCC(=O)O)C(=O)O)C(=O)c1ccc(N(C)Cc2cnc3nc(N)nc(N)c3n2)cc1.O (stereo not given)?
Answer: LD50 [1]: 1000 mg/kg; ILS at 100 mg/kg (L1210 [9]): 0%

Question: Which LD50 [1] does the source give for CC(C)C[C@H](NC(=O)c1ccc(N(C)Cc2cnc3nc(N)nc(N)c3n2)cc1)C(=O)NC(CCC(=O)O)C(=O)O (stereo not given in full) here?
Answer: Its LD50 is 500 mg/kg.

Question: And the ILS at 50 mg/kg (L1210 [10])?
Answer: Its ILS at 50 mg/kg is 0%.

Question: Which LD50 [1] does the source give for CN(Cc1cnc2nc(N)nc(N)c2n1)c1ccc(C(=O)N[C@@H](Cc2ccccc2)C(=O)NC(CC(=O)O)C(=O)O)cc1.O (stereo not given in full) here?
Answer: Its LD50 is 1000 mg/kg.

Question: What about the ILS at 100 mg/kg (L1210 [11]) of the same compound?
Answer: Its ILS at 100 mg/kg is 0%.

Question: With CN(Cc1cnc2nc(N)nc(N)c2n1)c1ccc(C(=O)N[C@@H](Cc2ccccc2)C(=O)NC(CCC(=O)O)C(=O)O)cc1.O (stereo not given in full) as the compound, how does the LD50 [1] read?
Answer: The LD50 was 500 mg/kg.

From ChEMBL document CHEMBL3244424, “Potential anticancer agents. 17. Analogues of methotrexate with a tripeptide side chain” (J Med Chem, 1978)
